From ChEMBL document CHEMBL1275561, “In vitro activities of doripenem, a new broad-spectrum carbapenem, against recently collected clinical anaerobic isolates, with emphasis on the Bacteroides fragilis group” (2008)

Legend:
Type in all cases: functional
Clostridioides difficile = assay: Antimicrobial activity against Clostridium difficile by agar dilution method
Clostridium perfringens = assay: Antimicrobial activity against Clostridium perfringens by agar dilution method
[Clostridium] innocuum [1] = Antimicrobial activity against Clostridium innocuum by agar dilution method
[Clostridium] innocuum [2] = Antimicrobial activity against Clostridium innocuum assessed as resistant isolates by agar dilution method; conditions: pooled result: one value given for 4 cell lines, strains, targets or settings
[3] = tested on: Clostridium paraputrificum; assay: Antimicrobial activity against Clostridium paraputrificum by agar dilution method
Clostridium subterminale = assay: Antimicrobial activity against Clostridium subterminale by agar dilution method
Clostridium tertium = assay: Antimicrobial activity against Clostridium tertium by agar dilution method
Finegoldia magna [4] = assay: Antimicrobial activity against Finegoldia magna by agar dilution method
Summary of the method: (§1)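 Gram-positive anaerobes were tested by CLSI agar dilution on brucella agar enriched with 5% lysed defibrinated sheep blood and 1 μg/ml vitamin K1. Inoculum was log-phase growth at 0.5 McFarland, about 10^5 CFU/spot by replicator. Incubation was anaerobic, 37°C, 48 h. MIC was the lowest concentration with a marked growth change versus the drug-free plate. Eubacterium lentum ATCC 43055 was the control, and tests were repeated if it fell outside the CLSI range.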

Finegoldia magna [5] = assay: Antimicrobial activity against Finegoldia magna assessed as resistant isolates by agar dilution method
Summary of the method: (§2)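 Agar dilution following CLSI on brucella agar with 5% lysed defibrinated sheep blood and 1 μg/ml vitamin K1, plates made on test day. Log-phase cells at 0.5 McFarland, about 10^5 CFU/spot by Steers replicator, 48 h anaerobic at 37°C. MIC read as the lowest concentration causing a marked growth change versus control. Resistance counted by CLSI anaerobe breakpoints. Eubacterium lentum ATCC 43055 served as control.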

[6] = tested on: Peptoniphilus asaccharolyticus; assay: Antimicrobial activity against Peptoniphilus asaccharolyticus by agar dilution method; summary of the method: as §1
[7] = tested on: Peptoniphilus asaccharolyticus; assay: Antimicrobial activity against Peptoniphilus asaccharolyticus assessed as resistant isolates by agar dilution method; conditions: pooled result: one value given for 4 cell lines, strains, targets or settings; summary of the method: as §2
Parvimonas micra = assay: Antimicrobial activity against Micromonas micros by agar dilution method; summary of the method: as §1
Anaerococcus prevotii = assay: Antimicrobial activity against Anaerococcus prevotii by agar dilution method; summary of the method: as §1
Peptostreptococcus sp. = assay: Antimicrobial activity against Peptostreptococcus sp. by agar dilution method
Summary of the method: (§3)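 Log-phase isolates were adjusted to 0.5 McFarland, and about 10^5 CFU/spot was delivered by Steers replicator. Plates were incubated anaerobically at 37°C for 48 h. MIC was the lowest concentration giving a marked growth change versus the control plate. Eubacterium lentum ATCC 43055 was the QC strain, with repeats when out of range.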

Cutibacterium acnes [8] = assay: Antimicrobial activity against Propionibacterium acnes by agar dilution method; summary of the method: as §3
Cutibacterium acnes [9] = assay: Antimicrobial activity against Propionibacterium acnes assessed as resistant isolates by agar dilution method; summary of the method: as §2
Propionibacterium [10] = assay: Antimicrobial activity against Propionibacterium sp. by agar dilution method; summary of the method: as §3
Propionibacterium [11] = assay: Antimicrobial activity against Propionibacterium sp. assessed as resistant isolates by agar dilution method; summary of the method: as §2

CC(=O)NC[C@H]1CN(c2ccc(N3CCOCC3)c(F)c2)C(=O)O1 [LINEZOLID]
0.5 µg/mL: MIC (Cutibacterium acnes [8]) | MIC50 (Cutibacterium acnes [8]) | MIC (Propionibacterium [10]) | MIC50 (Propionibacterium [10]) | MIC90 (Propionibacterium [10])
1 µg/mL: MIC (Clostridioides difficile) | MIC50 [6] | MIC50 (Parvimonas micra) | MIC50 (Anaerococcus prevotii) | MIC50 (Peptostreptococcus sp.) | MIC90 (Cutibacterium acnes [8])
8 µg/mL: MIC90 ([Clostridium] innocuum [1]) | MIC90 [3] | MIC90 (Clostridium subterminale) | MIC90 (Clostridium tertium)
0%: Activity (Finegoldia magna [5]) | Activity [7] | Activity (Cutibacterium acnes [9]) | Activity (Propionibacterium [11])
4 µg/mL: MIC90 (Clostridium perfringens) | MIC50 ([Clostridium] innocuum [1]) | MIC50 [3] | MIC50 (Clostridium subterminale) | MIC50 (Clostridium tertium)
11%: Activity ([Clostridium] innocuum [2])
2 µg/mL: MIC (Clostridium perfringens) | MIC50 (Clostridium perfringens) | MIC (Finegoldia magna [4]) | MIC50 (Finegoldia magna [4]) | MIC90 (Finegoldia magna [4]) | MIC90 [6] | MIC90 (Parvimonas micra) | MIC90 (Anaerococcus prevotii) | MIC90 (Peptostreptococcus sp.)

Cc1ncc([N+](=O)[O-])n1CCO [METRONIDAZOLE]
32 µg/mL: MIC90 [6] | MIC90 (Parvimonas micra) | MIC90 (Anaerococcus prevotii) | MIC90 (Peptostreptococcus sp.) | MIC50 (Cutibacterium acnes [8]) | MIC90 (Cutibacterium acnes [8]) | MIC50 (Propionibacterium [10]) | MIC90 (Propionibacterium [10])
94.4%: Activity (Cutibacterium acnes [9])
0.5 µg/mL: MIC (Clostridioides difficile) | MIC (Finegoldia magna [4]) | MIC50 (Finegoldia magna [4]) | MIC90 (Finegoldia magna [4])
5.6%: Activity ([Clostridium] innocuum [2])
34.1%: Activity [7]
2 µg/mL: MIC50 (Clostridium perfringens) | MIC50 ([Clostridium] innocuum [1]) | MIC90 ([Clostridium] innocuum [1]) | MIC50 [3] | MIC90 [3] | MIC50 (Clostridium subterminale) | MIC90 (Clostridium subterminale) | MIC50 (Clostridium tertium) | MIC90 (Clostridium tertium)
0%: Activity (Finegoldia magna [5])
92.3%: Activity (Propionibacterium [11])
4 µg/mL: MIC90 (Clostridium perfringens)
1 µg/mL: MIC50 [6] | MIC50 (Parvimonas micra) | MIC50 (Anaerococcus prevotii) | MIC50 (Peptostreptococcus sp.)
